ChEMBL document CHEMBL1909561, “Stable and orally bio-available pro-drugs of CPS11” (Bioorg Med Chem Lett, 2011)
Calls of active or inactive are those of the source. The calls are words filed in the database; no cut-off is given here.

Experiments:
MX1 [1] = experiment: Antitumor activity against human MX1 cells implanted subcutaneously in mouse at 5 mg/kg, iv administered on day 7 post challenge; type: functional
In short: (§1)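 Mice implanted subcutaneously in the right flank with 1–2 mm³ MX-1 tumor fragments. Dosing began on day 7, at about 200 mm³ tumor size. Five mice per group: vehicle; 65 mg/kg once daily for five consecutive days; or that regimen plus Taxol 5 mg/kg iv once on day 7. Read-outs were tumor growth inhibition rate, survival and body weight.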

MX1 [2] = experiment: Potentiation of taxol-induced antitumor activity against human MX1 cells xenografted in mouse at 65 mg/kg, ip for 5 days co-administered with taxol at 5 mg/kg, iv on day 7 post challenge; type: functional, organism-based; in short: as §1
MX1 [3] = experiment: Antitumor activity against human MX1 cells xenografted in mouse at 65 mg/kg, ip for 5 days; type: functional, organism-based; design: dose 65 mg/kg; in short: as §1
[4] = (§2) Antiproliferative activity against human ECV304 cells assessed as growth inhibition after 72 hrs by MTT assay; type: cell-based, ECV-304; settings: human, ECV304 cells; read-out: GI
In short: (§3)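 ECV-304 grown in RPMI 1640 with 10% bovine serum, seeded 6000 cells/well and left to attach overnight at 37 °C, 5% CO₂. Medium then replaced by fresh medium with 1% FBS plus test agent or DMSO vehicle for 72 h. MTT added for a further 4 h, absorbance read at 535 nm. Duplicate wells, three independent repeats.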

HUVEC [5] = experiment: Antiproliferative activity against human HUVEC assessed as tube formation at 195 uM after 24 hrs; type: cell-based
In short: (§4)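 HUVECs in M199 with 20% bovine serum and 20 ng/mL bFGF, seeded at 20,000 cells/well onto Matrigel that had gelled 30 min at 37 °C, left to attach overnight. Medium changed to one containing test agent or vehicle (0.5% DMSO) and cultured 24 h at 37 °C, 5% CO₂. Each well photographed and counted.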

HUVEC [6] = experiment: Antiproliferative activity against human HUVEC at 195 uM after 24 hrs; type: cell-based; in short: as §4
ECV-304 = experiment: as §2; type: cell-based; settings: for IC50: Homo sapiens, ECV-304, 72 h; for growth inhibition (GI): human, ecv-304, 72 h; in short: as §3
[7] = Aqueous solubility of the compound after 8 hrs by UV spectroscopy; type: physicochemical
[8] = Bioavailability in intragastrically administered rat; type: ADME, organism-based; settings: in vivo, po
In short: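 Single intragastric dose given to rats; oral bioavailability determined.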

[9] = Stability of the compound assessed as purity after 2 months by HPLC method (reference value: 98.9%); type: physicochemical; settings: 1461 h
Mus musculus [10] = experiment: Toxicity in mouse assessed as mouse survival at 65 mg/kg, ip for 5 days co-administered with taxol at 5 mg/kg, iv on day 7 post challenge; type: organism-based; settings: in vivo, 120 h
In short: (§5)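 Mice bearing MX-1 human breast tumour fragments (1–2 mm³, implanted subcutaneously in the right flank), five per group. Treatment began on day 7 after inoculation, at a tumour size of about 200 mm³. Groups received vehicle, test compound at 65 mg/kg once daily for five consecutive days, or the same schedule plus Taxol 5 mg/kg iv once on day 7. Survival and body weight loss were monitored.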

Mus musculus [11] = experiment: Toxicity in mouse assessed as body weight loss at 65 mg/kg, ip for 5 days co-administered with taxol at 5 mg/kg, iv on day 7 post challenge; type: organism-based; settings: in vivo, 120 h; in short: as §5
[12] = Stability of the compound in aqueous solution after 8 hrs; type: physicochemical; settings: buffer
In short: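 Stability followed in aqueous solution over 8 h.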

Rattus norvegicus = experiment: Prodrug activation in IV dosed rat assessed as formation of CPS11; type: organism-based; settings: in vivo
PC-3 = experiment: Antitumor activity against human PC3 cells in xenograft model; type: functional
[13] = Toxicity in ip dosed nude mouse administered for 2 weeks; type: organism-based; settings: in vivo
[14] = Antitumor activity against human Lung cancer cells in metastasis model; type: functional, Cancer cell lines
[15] = Stability of the compound after 1 month by HPLC method (reference value: 91.6%); type: physicochemical; settings: read-out: Stability
[16] = Stability of the compound assessed as purity after 2 months by HPLC method (reference value: 99.3%); type: physicochemical; settings: 1461 h

CC(=O)O[C@H]1C(=O)[C@@]2(C)[C@H]([C@H](OC(=O)c3ccccc3)[C@]3(O)C[C@H](OC(=O)[C@H](O)[C@@H](NC(=O)c4ccccc4)c4ccccc4)C(C)=C1C3(C)C)[C@]1(OC(C)=O)CO[C@@H]1C[C@@H]2O [PACLITAXEL]
Activity (MX1 [1]): 33.1%

O=C(OCN1C(=O)CCC(N2C(=O)c3ccccc3C2=O)C1=O)c1cccnc1 (stereo not drawn) [listing 1 of 2 here]
Activity (MX1 [2]): Active | Activity (MX1 [3]): inactive

O=C1CCC(N2C(=O)c3ccccc3C2=O)C(=O)N1 (stereo not drawn) [THALIDOMIDE]
inhibition at 72 h [4]: 40% | Activity (HUVEC [5]): 53%

O=C(OCN1C(=O)CCC(N2C(=O)c3ccccc3C2=O)C1=O)c1ccccn1 (stereo not drawn)
Activity (HUVEC [6]): 88% | IC50 (ECV-304): 100 nM | growth inhibition (GI) (ECV-304): Dose-dependent effect

O=C(OCN1C(=O)CCC(N2C(=O)c3ccccc3C2=O)C1=O)c1cccnc1 (stereo not drawn) [listing 2 of 2 here]
Activity (HUVEC [6]): 88% | IC50 (ECV-304): 120 nM | growth inhibition (GI) (ECV-304): Dose-dependent effect

O=C(OCN1C(=O)CCC(N2C(=O)c3ccccc3C2=O)C1=O)c1ccncc1 (stereo not drawn)
Activity (HUVEC [6]): 88% | IC50 (ECV-304): 180 nM | growth inhibition (GI) (ECV-304): Dose-dependent effect

O=C(OCN1C(=O)CCC(N2C(=O)c3ccccc3C2=O)C1=O)c1cccnc1.O=S(=O)(O)c1ccccc1 (stereo not drawn)
solubility at 8 h [7]: 840 µg/mL | bioavailability [8]: 60.7% | Stability [9]: Stable | Activity (Mus musculus [10]): Non-toxic | Activity (Mus musculus [11]): Non-toxic | Stability [12]: Stable | Activity (Rattus norvegicus): Active

O=C1CCC(N2C(=O)c3ccccc3C2=O)C(=O)N1CO (stereo not drawn)
inhibition (INH) (PC-3): 90% | MTD at 336 h [13]: 100 mg/kg | inhibition (INH) [14]: 87% | remaining at 730.5 h [15]: 58.9%

Cl.O=C(OCN1C(=O)CCC(N2C(=O)c3ccccc3C2=O)C1=O)c1cccnc1 (stereo not drawn)
solubility at 8 h [7]: 1480 µg/mL | Stability [16]: Stable | Stability [12]: Stable
